Active and inactive are the calls of the source. The calls are words filed in the database; no cut-off is given here.
Key:
J774.A1 [1] = assay: Antiproliferative activity against mouse J774.A1 cells assessed as reduction in cell viability at 100 uM incubated for 24 hrs by MTT assay; type: functional, cell-based
How it was run: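 J774A.1 cells at 5 × 10^4 cells/well adhered 3 h, then were incubated 24 h with compound serial dilutions (100–12.5 μM). MTT (5 mg/mL stock) was added for 3 h, formazan dissolved in DMSO, and OD read at 570 nm. The value is the % dead cells, 100 − [(OD treated/OD control) × 100]. 6-Mercaptopurine (1 μM) was the reference. At least three experiments, each in triplicate.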

J774.A1 [2] = assay: Antiinflammatory activity in mouse J774.A1 macrophages assessed as inhibition of LPS-induced NO production at 12.5 to 50 uM preincubated for 1 hr followed by LPS stimulation and measured after 24 hrs by griess reagent based assay; type: functional, cell-based; details: dose 12.5-50 µM, time 25.0 hrs
How it was run: (§1)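 Macrophages adhered 3 h at 5 × 10^4 cells/well, then were exposed to compound (50–12.5 μM) for 1 h before E. coli LPS (10 μg/mL) was added. After 24 h, nitrite in the medium was reacted with Griess reagent for 10 min at room temperature and absorbance read at 550 nm. Values are in μM from a sodium nitrite standard curve. L-NAME (1 μM) served as reference. Data are mean ± SEM, n ≥ 3, triplicate.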

J774.A1 [3] = assay: Antiinflammatory activity in mouse J774.A1 macrophages assessed as inhibition of LPS-induced iNOS expression at 12.5 to 50 uM preincubated for 1 hr followed by LPS stimulation and measured after 24 hrs by cytofluorimetry analysis; type: functional, cell-based; details: dose 12.5-50 µM, time 25.0 hrs
How it was run: (§2)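 J774A.1 cells plated at 5 × 10^4 cells/well and allowed to adhere 3 h at 37 °C. Compounds were added 1 h before and then together with E. coli LPS (10 μg/mL) for 24 h. Cells were fixed and permeabilized, then stained with anti-iNOS or anti-COX-2 and a secondary antibody. Read as mean fluorescence intensity by flow cytometry. Indomethacin (1 μM) served as positive control. At least three independent experiments, each in triplicate.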

J774.A1 [4] = assay: Antiinflammatory activity in mouse J774.A1 macrophages assessed as inhibition of LPS-induced COX2 expression at 12.5 to 50 uM preincubated for 1 hr followed by LPS stimulation and measured after 24 hrs by cytofluorimetry analysis; type: functional, cell-based; details: dose 12.5-50 µM, time 25.0 hrs; how it was run: as §2
J774.A1 [5] = assay: Antioxidant activity in mouse J774.A1 macrophages assessed as inhibition of LPS-induced nitrotyrosine formation at 25 to 50 uM preincubated for 1 hr followed by LPS stimulation and measured after 24 hrs by cytofluorimetry analysis; type: functional, cell-based; details: dose 25-50 µM, time 25.0 hrs
How it was run: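 J774A.1 cells (5 × 10^4 cells/well, 3 h adherence) were pretreated with compound (50–12.5 µM) for 1 h, then LPS (10 µg/mL) was added. After 24 h cells were PBS-washed, fixed for 20 min and permeabilized for 30 min. Rabbit anti-nitrotyrosine and secondary antibody were each applied for 30 min. Read-out was flow-cytometric mean fluorescence intensity versus LPS alone. Means ± SEM, ≥3 independent experiments, each in triplicate.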

J774.A1 [6] = assay: Antioxidant activity in mouse J774.A1 macrophages assessed as inhibition of LPS-induced intracellular ROS production at 12.5 to 50 uM preincubated for 1 hr followed by LPS stimulation and measured after 24 hrs by DCFH2-DA probe based fluorescence analysis; type: functional, cell-based; details: dose 12.5-50 µM, time 25.0 hrs
How it was run: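 Macrophages (J774A.1, 5 × 10^4 cells/well, 3 h adherence) were given the compound (50–12.5 µM) 1 h before and during LPS (10 µg/mL). After 24 h cells were collected and washed twice in PBS, then loaded with 10 µM H2DCF-DA in PBS at 37 °C for 15 min. DCF fluorescence was read by flow cytometry as mean fluorescence intensity versus LPS alone. Means ± SEM, ≥3 independent experiments, each in triplicate.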

J774.A1 [7] = assay: Antiinflammatory activity in mouse J774.A1 macrophages assessed as inhibition of LPS-induced COX2 expression at 1 uM preincubated for 1 hr followed by LPS stimulation and measured after 24 hrs by cytofluorimetry analysis; type: functional; details: time 25 hrs; how it was run: as §2
J774.A1 [8] = assay: Antiinflammatory activity in mouse J774.A1 macrophages assessed as inhibition of LPS-induced NO production at 1 uM preincubated for 1 hr followed by LPS stimulation and measured after 24 hrs by griess reagent based assay; type: functional; details: time 25 hrs
How it was run: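 Murine J774A.1 cells (DMEM, 10% FBS) were plated at 5 × 10^4 cells/well and allowed to adhere for 3 h at 37 °C in 5% CO2. They were exposed to the agent in fresh medium for 1 h, then to E. coli LPS at 10 µg/mL for 24 h. Medium nitrite was measured with Griess reagent (10 min, room temperature, A550) and converted to µM against a sodium nitrite standard. Means ± SEM, ≥3 independent experiments, each in triplicate.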

J774.A1 [9] = assay: Antiinflammatory activity in mouse J774.A1 macrophages assessed as inhibition of LPS-induced iNOS expression at 1 uM preincubated for 1 hr followed by LPS stimulation and measured after 24 hrs by cytofluorimetry analysis; type: functional; details: time 25 hrs
How it was run: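 J774A.1 cells were plated at 5 × 10^4 cells/well and allowed to adhere for 3 h. The agent was added 1 h before LPS (10 µg/mL) and kept during stimulation; cells were harvested after 24 h. Cells were washed in PBS, fixed for 20 min and permeabilized for 30 min. Anti-iNOS primary and secondary antibodies were each applied for 30 min. Read-out was flow-cytometric mean fluorescence intensity versus LPS alone. Means ± SEM, ≥3 independent experiments, each in triplicate.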

J774.A1 [10] = assay: Antiinflammatory activity in mouse J774.A1 macrophages assessed as reduction in LPS-induced nitrite production at 12.5 to 50 uM preincubated for 1 hr followed by LPS stimulation and measured after 24 hrs by griess reagent based assay; type: functional, cell-based; details: dose 12.5-50 µM, time 25.0 hrs; how it was run: as §1
J774.A1 [11] = assay: Antioxidant activity in mouse J774.A1 macrophages assessed as inhibition of LPS-induced nitrotyrosine formation at 12.5 to 50 uM preincubated for 1 hr followed by LPS stimulation and measured after 24 hrs by cytofluorimetry analysis; type: functional, cell-based; details: dose 12.5-50 µM, time 25.0 hrs
How it was run: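 Cells were pretreated 1 h with compound (50–12.5 μM), then LPS (10 μg/mL) was added for 24 h. Cells were harvested, PBS-washed, fixed 20 min and permeabilized 30 min. They were stained 30 min with rabbit anti-nitrotyrosine, then 30 min with secondary antibody. Mean fluorescence intensity was read by flow cytometry. L-NAME and indomethacin (1 μM each) were positive controls. Mean ± SEM of at least three experiments, each in triplicate.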

For `Cc1cc2ccc3c(c2cc(O)c1=O)CCCC3(C)C`, which Activity (J774.A1 [1]) is on record?
The Activity was “Active”.

How did the Activity (J774.A1 [1]) turn out when `C[C@H]1CO[C@]2(C1)OC(=O)c1cc3c(cc12)CC(C)(C)CC3` was run?
The Activity was “Active”.

For `CC(C)c1cc2c(cc1O)[C@@]1(C)CCCC(C)(C)C1=C(O)C2=O`, which Activity (J774.A1 [1]) is on record?
Its Activity is “Active”.

What about the inhibition (J774.A1 [2]) of the same compound?
The inhibition was “Active”.

What about the inhibition (J774.A1 [3]) of the same compound?
The inhibition was “Active”.

And the inhibition (J774.A1 [4])?
Its inhibition is “Active”.

`CC(C)c1cc2ccc3c(c2oc1=O)CCCC3(C)C` was tested. Which Activity (J774.A1 [1]) did it give?
The Activity was “Active”.

With `C[C@H]1COC2=C1C(=O)C(=O)c1c2ccc2c1CCCC2(C)C` as the compound, how does the Activity (J774.A1 [1]) read?
Its Activity is “Active”.

What about the inhibition (J774.A1 [2]) of the same compound?
Its inhibition is “Active”.

What about the inhibition (J774.A1 [3]) of the same compound?
Its inhibition is “Active”.

What about the inhibition (J774.A1 [4]) of the same compound?
Its inhibition is “Active”.

And the inhibition (J774.A1 [5])?
The inhibition was “Active”.

And the inhibition (J774.A1 [6])?
Its inhibition is “Active”.

With `COc1ccc2c(c1)c(CC(=O)O)c(C)n2C(=O)c1ccc(Cl)cc1` [INDOMETHACIN] as the compound, how does the inhibition at 1 µM (J774.A1 [7]) read?
The inhibition at 1 µM was 47.8%.

`COC(=O)/C(=C\c1ccc2c3c1C(=O)O[C@H]3CCC2(C)C)C(C)C` was tested. Which Activity (J774.A1 [1]) did it give?
The Activity was “Active”.

What about the inhibition (J774.A1 [2]) of the same compound?
The inhibition was “Active”.

What about the inhibition (J774.A1 [3]) of the same compound?
Its inhibition is “Active”.

What about the inhibition (J774.A1 [4]) of the same compound?
Its inhibition is “Active”.

Which Activity (J774.A1 [1]) does the source give for `CC(C)c1cc2c(cc1O)[C@@]1(CO)CCCC(C)(C)[C@@H]1CC2` here?
Its Activity is “Active”.

What about the inhibition (J774.A1 [2]) of the same compound?
The inhibition was “Active”.

And the inhibition (J774.A1 [3])?
Its inhibition is “Active”.

And the inhibition (J774.A1 [4])?
The inhibition was “Active”.

For `CC(C)C1=CC2=C(C(=O)C1=O)[C@@]1(C)CCCC(C)(C)C1C[C@@H]2O` (stereo not given in full), which Activity (J774.A1 [1]) is on record?
Its Activity is “Active”.

With `COC(=O)[C@@H](N)CCCNC(=N)N[N+](=O)[O-]` as the compound, how does the inhibition at 1 µM (J774.A1 [8]) read?
The inhibition at 1 µM was 51.2%.

And the inhibition at 1 µM (J774.A1 [9])?
The inhibition at 1 µM was 47.1%.

What does the source list for `CC(C)/C(=C/c1ccc2c3c1C(=O)O[C@H]3CCC2(C)C)C(=O)O`?
inhibition (J774.A1 [2]): Active; inhibition (J774.A1 [3]): Active; inhibition (J774.A1 [4]): Active

How did the Activity (J774.A1 [10]) turn out when `Cc1coc2c1C(=O)C(=O)c1c-2ccc2c1C(=O)CCC2(C)C` was run?
The Activity was “Active”.

What about the inhibition (J774.A1 [2]) of the same compound?
Its inhibition is “Active”.

And the inhibition (J774.A1 [3])?
The inhibition was “Active”.

And the inhibition (J774.A1 [4])?
Its inhibition is “Active”.

And the inhibition (J774.A1 [11])?
Its inhibition is “Active”.

What about the inhibition (J774.A1 [6]) of the same compound?
The inhibition was “Active”.

For `CC(C)c1cc2ccc3c(c2c(O)c1O)C(=O)CCC3(C)C`, which Activity (J774.A1 [1]) is on record?
Its Activity is “Active”.

— ChEMBL document CHEMBL5257087, “Anti-inflammatory Activity of Tanshinone-Related Diterpenes from Perovskia artemisioides Roots” (2023)
